Assay results: ChEMBL document CHEMBL3792359, “Discovery of Orally Available Prodrugs of the Glutamate Carboxypeptidase II (GCPII) Inhibitor 2-Phosphonomethylpentanedioic Acid (2-PMPA)” (J Med Chem, 2016)

Tests used:
[1] = Metabolic stability in human plasma assessed as compound remaining at 10 uM after 1 hr by LC/MS/MS analysis; type: ADME, cell-free; details: read-out: Stability
Procedure, shortened: (§1)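 Prodrug at 10 µM spiked into mouse or human plasma or liver microsomes, incubated at 37 °C on an orbital shaker. Triplicate aliquots taken at 0, 30 and 60 min, quenched with 3 volumes of ice-cold acetonitrile containing losartan internal standard, vortexed, spun 12000 g for 10 min. Parent disappearance followed by LC/MS/MS and reported as % remaining at 1 h.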

[2] = Metabolic stability in mouse liver microsomes assessed as compound remaining at 10 uM after 1 hr by LC/MS/MS analysis; type: ADME; details: read-out: Stability; procedure, shortened: as §1
[3] = Metabolic stability in mouse plasma assessed as compound remaining at 10 uM after 1 hr by LC/MS/MS analysis; type: ADME, cell-free; details: read-out: Stability; procedure, shortened: as §1
[4] = Metabolic stability in human liver microsomes assessed as compound remaining at 10 uM after 1 hr by LC/MS/MS analysis; type: ADME; details: read-out: Stability; procedure, shortened: as §1
[5] = Chemical stability of compound; type: physicochemical
Plasma [6] = test: Prodrug activation in mouse plasma assessed as 2-phosphonomethylpentanedioic acid formation at 30 mg/kg administered via oral gavage after 30 mins by LC/MS/MS analysis; type: organism-based; details: in vivo, 0.5 h
Procedure, shortened: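 Mice given prodrug orally at 30 mg/kg (equivalent of 1), 10 mL/kg volume; blood taken at 30 min, N=3. Plasma extracted with methanol containing 2-PMSA internal standard. Released 1 measured selectively after mild MTBSTFA derivatization (~60 °C, 40 min) by LC/MS/MS. Total prodrug plus metabolites measured separately after n-butanol/3N HCl derivatization (60°C, 30 min), which converts all species to butyl esters of 1.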

Mus musculus [7] = test: AUC (0 to t) in mouse assessed as 2-phosphonomethylpentanedioic acid at 30 mg/kg administered via oral gavage measured after 15 mins to 4 hrs by LC/MS/MS analysis; type: ADME, organism-based; design: time upper 4 hr, dose 30 mg/kg, time lower 0.25 hr, route oral; details: in vivo
Procedure, shortened: (§2)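 Mice dosed orally at 30 mg/kg (equivalent of 1), 10 mL/kg dosing volume. Cardiac-puncture blood at 0, 15, 30 min, 1, 2, 4 h, n=3 per time point; plasma stored at -80°C. Methanol precipitation with 2-PMSA internal standard, then mild MTBSTFA derivatization (~60 °C, 40 min) so only free 1 is measured by LC/MS/MS. Cmax/Tmax observed; AUC to last sample by log-linear trapezoidal rule.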

Canis familiaris [8] = test: Tmax in beagle dog assessed as 2-phosphonomethylpentanedioic acid at 10 mg/kg administered via oral gavage measured after 30 mins to 8 hrs by LC/MS/MS analysis; type: ADME, organism-based, Canis lupus familiaris; details: in vivo
Procedure, shortened: (§3)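 Single beagle dog given oral dose of 10 mg/kg (expressed as equivalent of 1). Jugular venipuncture blood at 0, 30 min, 1, 2, 4, 6, 8 h into potassium oxalate/NaF tubes, kept on wet ice, spun 3000 x g, 4°C, 5 min; plasma frozen at -60 to -80°C. LC/MS/MS. Cmax and Tmax taken as observed values; AUC to last sample by log-linear trapezoidal rule.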

Mus musculus [9] = test: Cmax in mouse assessed as 2-phosphonomethylpentanedioic acid at 30 mg/kg administered via oral gavage measured after 15 mins to 4 hrs by LC/MS/MS analysis; type: ADME, organism-based; design: dose 30 mg/kg, route oral; details: in vivo; procedure, shortened: as §2
Mus musculus [10] = test: Tmax in mouse assessed as 2-phosphonomethylpentanedioic acid at 30 mg/kg administered via oral gavage measured after 15 mins to 4 hrs by LC/MS/MS analysis; type: ADME, organism-based; details: in vivo; procedure, shortened: as §2
Canis familiaris [11] = test: Cmax in beagle dog assessed as 2-phosphonomethylpentanedioic acid at 10 mg/kg administered via oral gavage measured after 30 mins to 8 hrs by LC/MS/MS analysis; type: ADME, organism-based, Canis lupus familiaris; design: dose 10 mg/kg, route oral; details: in vivo; procedure, shortened: as §3
Canis familiaris [12] = test: AUC (0 to t) in beagle dog assessed as 2-phosphonomethylpentanedioic acid at 10 mg/kg administered via oral gavage measured after 30 mins to 8 hrs by LC/MS/MS analysis; type: ADME, organism-based, Canis lupus familiaris; design: dose 10 mg/kg, time upper 8 hr, time lower 0.5 hr, route oral; details: in vivo; procedure, shortened: as §3
Plasma [13] = test: Plasma concentration in rhesus monkey at 10 mg/kg, po measured at 0.25 to 2 hrs post dose; type: ADME, organism-based, Macaca mulatta; details: in vivo
[14] = Cmax in mouse at 10 mg/kg administered via oral gavage measured after 15 mins to 4 hrs by LC/MS/MS analysis; type: ADME, organism-based; design: dose 10 mg/kg, route oral; details: in vivo
[15] = AUC (0 to t hrs) in mouse at 10 mg/kg administered via oral gavage measured after 15 mins to 4 hrs by LC/MS/MS analysis; type: ADME, organism-based; design: dose 10 mg/kg, time 0.25-4 hr, route oral; details: in vivo
[16] = Cmax in mouse at 30 mg/kg administered via oral gavage measured after 15 mins to 4 hrs by LC/MS/MS analysis; type: ADME, organism-based; design: dose 30 mg/kg, route oral; details: in vivo
Procedure, shortened: (§4)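 Mice were dosed by oral gavage at 30 mg/kg (parent-drug equivalent) in 10 mL/kg. Blood was taken by cardiac puncture at 0, 15 and 30 min and 1, 2 and 4 h, n=3 per time point. Plasma was stored at -80 °C and the released parent drug measured by LC/MS/MS. Cmax and Tmax are observed values; AUC is the log-linear trapezoidal AUClast.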

[17] = AUC (0 to t hrs) in mouse at 30 mg/kg administered via oral gavage measured after 15 mins to 4 hrs by LC/MS/MS analysis; type: ADME, organism-based; design: time lower 0.25 hr, dose 30 mg/kg, time upper 4 hr, route oral; details: in vivo; procedure, shortened: as §4
[18] = Tmax in mouse at 30 mg/kg administered via oral gavage measured after 15 mins to 4 hrs by LC/MS/MS analysis; type: ADME, organism-based; details: in vivo; procedure, shortened: as §4

remaining at 1 h, 10 µM [1] | remaining at 1 h, 10 µM [2] | remaining at 1 h, 10 µM [3] | remaining at 1 h, 10 µM [4] | Drug metabolism (Plasma [6]) | Compound | also measured
29% | 0% | 0% | 0% |  | COC(=O)CCC(CP(=O)(OCOC(=O)C(C)(C)C)OCOC(=O)C(C)(C)C)C(=O)OC (configuration not stated) | 
 |  |  |  |  | CC(C)OC(=O)OCOP(=O)(CC(CCC(=O)O)C(=O)O)OCOC(=O)OC(C)C (configuration not stated) | Stability [5]: Unstable
0% | 0.1% | 0.1% | 0% |  | COC(=O)CCC(CP(=O)(OCOC(=O)OC(C)C)OCOC(=O)OC(C)C)C(=O)OC (configuration not stated) | 
61% | 0% | 3% | 26% | 0.54 µM | CCOC(=O)C(CCC(=O)O)CP(=O)(OCOC(=O)C(C)(C)C)OCOC(=O)C(C)(C)C (configuration not stated) | 
96% | 101% | 86% | 103% |  | COC(=O)CCC(CP(=O)(O)O)C(=O)OC (configuration not stated) | 
79% | 0% | 0% | 0% | 15.8 µM | CC(C)(C)C(=O)OCOC(=O)C(CCC(=O)O)CP(=O)(OCOC(=O)C(C)(C)C)OCOC(=O)C(C)(C)C (configuration not stated) | 
48% | 0% | 0% | 0% | 15.66 µM | CC(C)OC(=O)OCOC(=O)C(CCC(=O)O)CP(=O)(OCOC(=O)OC(C)C)OCOC(=O)OC(C)C (configuration not stated) | AUCt (Mus musculus [7]): 35.9 µM·h; Tmax (Canis familiaris [8]): 1 h; Cmax (Mus musculus [9]): 15100 nM; Tmax (Mus musculus [10]): 0.5 h; Cmax (Canis familiaris [11]): 51100 nM; AUCt (Canis familiaris [12]): 126 µM·h
80% | 0% | 0% | 32% | 0.49 µM | CCOC(=O)C(CCC(=O)O)CP(=O)(OCOC(=O)OC(C)C)OCOC(=O)OC(C)C (configuration not stated) | 
18% | 0% | 0% | 0% |  | CCOC(=O)CCC(CP(=O)(OCOC(=O)C(C)(C)C)OCOC(=O)C(C)(C)C)C(=O)OCC (configuration not stated) | 
82% | 0% | 0% | 54% | 0.74 µM | COC(=O)C(CCC(=O)O)CP(=O)(OCOC(=O)C(C)(C)C)OCOC(=O)C(C)(C)C (configuration not stated) | 
73% | 83% | 59% | 88% |  | CCOC(=O)CCC(CP(=O)(O)O)C(=O)OCC (configuration not stated) | 

Compound | remaining at 1 h, 10 µM [1] | remaining at 1 h, 10 µM [2] | remaining at 1 h, 10 µM [3] | remaining at 1 h, 10 µM [4] | Drug metabolism (Plasma [6]) | also measured
O=C(O)CCC(CP(=O)(O)O)C(=O)O (configuration not stated) | 83% | 100% | 85% | 91% |  | concentration (Plasma [13]): 180 nM; Cmax [14]: 280 nM; AUC(0-t) [15]: 0.6 µM·h; Cmax [16]: 860 nM; AUC(0-t) [17]: 1.94 µM·h; Tmax [18]: 1 h
